Apaf1 inhib: inhibitors of human Apaf-1 apoptosome, primary screen, biochemical, DEVD-Rh110 fluorescence, uHTS | Apoptotic protease-activating factor 1 (Homo sapiens), O14727 | reconstituted apoptosome caspase-3 activity | inhibition, % at 20 µM | 330,000 tested, 0.71% active | AID 489030, 2010; active means inhibition of at least 40% at 20 µM
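Assay system – apoptosome proteins · Medium – Hepes buffer, pH 7.5 · Also added – cytochrome c with DEVD-Rh110 · Timing – 30 min compound preincubation, 50 min activation, room temperature · Detection – Rh110 fluorescence, excitation 480 nm, emission 540 nm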
SENP7 block: SENP7 protease inhibitors, primary screen, biochemical, luminescence, uHTS; Sentrin-specific protease 7 (Homo sapiens), Q9BQF6; recombinant SENP7, Z-RLRGG-aminoluciferin luminescence, 40 min; inhibition, % at 5 µM; 330,000 tested, 1.5% active;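 active means inhibition above about 50% at the single test dose, limit read from the data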
Target sequence (Q9BQF6 706-1050 limits assumed): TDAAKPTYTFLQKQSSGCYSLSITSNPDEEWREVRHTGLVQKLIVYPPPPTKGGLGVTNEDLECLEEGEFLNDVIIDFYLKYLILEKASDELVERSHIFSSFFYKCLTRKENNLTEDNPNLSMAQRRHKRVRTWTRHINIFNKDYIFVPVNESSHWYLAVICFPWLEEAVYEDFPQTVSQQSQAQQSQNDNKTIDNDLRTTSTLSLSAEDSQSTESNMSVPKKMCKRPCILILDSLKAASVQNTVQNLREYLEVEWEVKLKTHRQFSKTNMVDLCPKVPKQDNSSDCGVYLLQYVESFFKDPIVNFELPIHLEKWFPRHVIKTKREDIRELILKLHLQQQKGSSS
SENP8 block-1: human SENP8 protease inhibitors, primary screen, biochemical, fluorescence, Nedd8 protein substrate, uHTS; 360,000 tested, 0.64% active; AID 602440, 2012; inhibition, % at 20 µM; recombinant SENP8; Sentrin-specific protease 8 (Homo sapiens), Q96LD8; in the data active means inhibition mostly above about 40%, no sharp cut-off; inactive means mostly below about 27%
Target sequence (Q96LD8 whole entry, looked up): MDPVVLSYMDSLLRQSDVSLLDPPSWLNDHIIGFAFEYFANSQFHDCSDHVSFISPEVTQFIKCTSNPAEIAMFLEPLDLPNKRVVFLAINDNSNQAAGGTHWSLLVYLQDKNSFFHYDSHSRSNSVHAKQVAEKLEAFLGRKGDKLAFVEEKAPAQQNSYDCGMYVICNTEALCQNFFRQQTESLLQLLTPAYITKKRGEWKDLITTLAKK
UBC13 inh: UBC13 polyubiquitin chain formation inhibitors, primary screen, biochemical, TR-FRET, uHTS; inhibition, % at 20 µM; 330,000 tested, 0.47% active; AID 485273, 2010; Ubiquitin-conjugating enzyme E2 N (Homo sapiens), P61088; in the data active means inhibition above about 45%, passing the limit was not always enough
Target sequence (P61088 whole entry, looked up): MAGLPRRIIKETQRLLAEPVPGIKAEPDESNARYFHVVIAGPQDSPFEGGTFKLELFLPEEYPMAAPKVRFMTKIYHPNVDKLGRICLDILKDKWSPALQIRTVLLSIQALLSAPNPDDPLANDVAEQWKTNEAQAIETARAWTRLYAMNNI
SENP8 block-2: SENP8 protease inhibitors, primary screen, biochemical, luminescence; Sentrin-specific protease 8 (Homo sapiens), Q96LD8; purified SENP8, Z-RLRGG-aminoluciferin cleavage; inhibition, % at 10 µM; 330,000 tested, 1.2% active; in the data active means inhibition above about 50%
SENP6 inh: SENP6 protease inhibitors, primary screen, biochemical, luminescence, uHTS | Sentrin-specific protease 6 (Homo sapiens), Q9GZR1 | Recombinant SENP6 catalytic domain, aminoluciferin luminescence | inhibition, % at 10 µM | 330,000 tested, 1.8% active | AID 2599, 2010;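 active means inhibition above about 50% at the single tested dose, limit read from the data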
SENP8 confirm: SENP8 protease inhibitors, retest, confirmation, biochemical, luminescence, single concentration; Recombinant SENP8, Z-RLRGG-aminoluciferin luminescence, 60 min; 6,200 tested, 40% active; AID 488912, 2010; shares compounds with SENP7 block; inhibition, % at 12.5 µM;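 active means mean inhibition across replicates above about 50%, limit read from the data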
SENP6 conf: SENP6 protease inhibitors, confirmation, biochemical, luminescence, single concentration; 6,200 tested, 58% active; recombinant SENP6, Z-RLRGG-aminoluciferin luminescence; shares compounds with SENP7 block; inhibition, % at 12.5 µM; AID 488915, 2010
SENP7 confirm: SENP7 protease inhibitors, retest, confirmation, biochemical, luminescence, single concentration; recombinant SENP7, Z-RLRGG-aminoluciferin luminescence, 40 min; inhibition, % at 12.5 µM; 6,200 tested, 69% active; shares compounds with SENP7 block
Casp3 SENP sel: caspase-3 protease inhibitors, confirmation, selectivity assay for SENP inhibitor project, biochemical, single concentration. shares compounds with SENP7 block. purified caspase-3, Z-DEVD-aminoluciferin luminescence, 60 min. inhibition, % at 12.5 µM. 6,200 tested, 60% active. AID 488918, 2010;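 active means mean inhibition above about 50%, limit read from the data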
SENP luc ctr: luminescence interference (SENP counter-screen). shares compounds with SENP7 block. Pre-incubated SENP8/Z-RLRGG-aminoluciferin, luciferase luminescence interference. inhibition, % at 12.5 µM. 6,200 tested, 39% active. AID 488919;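 active means mean inhibition above about 50% when retested at one dose, limit read from the data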
Each line names hits and unclear results; the compound was inactive in the other large screens (follow-up assays come after a bar, where shown). A selection: hits, their analogues and other compounds. The true share with any hit is near 3.1%.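 How the source made its calls, unless noted: active means mean inhibition above about 50% in the one-dose retest (limit read from the data); inactive means the rest.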

CCc1nc2c(OCc3ccc(C(F)(F)F)cc3)cccn2c1N(C)C(=O)c1ccncc1	none (no result: Apaf1 inhib, SENP7 block, UBC13 inh, SENP8 block-2, SENP6 inh)
COc1ccc(-c2nnc(-c3ccccc3)o2)cc1OC	SENP7 block 64, SENP6 inh 58 | SENP8 confirm inactive | SENP6 conf inactive | SENP7 confirm 84 | Casp3 SENP sel 76 | SENP luc ctr 68
CCOC(=O)C1CCN(C(=O)c2cc3cc4ccc(C)cc4nc3o2)CC1	none
CS(=O)(=O)c1ccc(-c2cn3cc(C(=O)O)ccc3n2)cc1	SENP7 block 58, SENP8 block-2 55, SENP6 inh 60 | SENP8 confirm inactive | SENP6 conf 66 | SENP7 confirm 86 | Casp3 SENP sel inactive | SENP luc ctr 56
Cn1nc(C(C)(C)C)cc1C(=O)N1CCCCC1c1cc(C(=O)NCc2cccnc2)no1 (stereo not drawn)	none (no result: Apaf1 inhib, SENP7 block, UBC13 inh, SENP8 block-2, SENP6 inh)
O=C1OC(Cc2ccccc2)(c2ccccc2)c2ccccc21 (stereo not drawn)	none (no result: Apaf1 inhib, SENP7 block, UBC13 inh, SENP8 block-2, SENP6 inh)
Cc1nc(NC(=O)c2csc3ccccc23)sc1C	SENP7 block 77.1, SENP8 block-2 50.3, SENP6 inh 69.4 | SENP8 confirm inactive | SENP6 conf 72.7 | SENP7 confirm 95.0 | Casp3 SENP sel 51.3 | SENP luc ctr inactive
O=C(Nc1nccs1)C(Br)C(Br)c1ccccc1 (stereo not drawn)	SENP7 block 91, SENP8 block-2 79, SENP6 inh 84 | SENP8 confirm 76 | SENP6 conf 73 | SENP7 confirm 95 | Casp3 SENP sel 85 | SENP luc ctr inactive
CSc1ccc(/C=C/C(=O)NC(=O)c2ccccc2O)cc1	SENP8 block-2 79, SENP6 inh 93 | SENP8 confirm inactive | SENP6 conf inactive | SENP7 confirm inactive | Casp3 SENP sel inactive | SENP luc ctr inactive
CCCCC[C@H](C)N1C[C@H](COCc2ccccc2)Oc2cc(N3CC[C@@H](N(C)C)C3)ccc2S1(=O)=O	none (no result: Apaf1 inhib, SENP7 block, UBC13 inh, SENP8 block-2, SENP6 inh)
CN(C)CCCNc1nc2cc(-c3ccc(F)cc3)sc2c(=O)n1C	none (no result: Apaf1 inhib, SENP7 block, UBC13 inh, SENP8 block-2, SENP6 inh)
S=C(Nc1ccc(Cl)cc1)c1nc2ccccc2[nH]1	SENP6 inh 59 | SENP8 confirm inactive | SENP6 conf inactive | SENP7 confirm 92 | Casp3 SENP sel 71 | SENP luc ctr inactive
CCN1C(=O)/C(=C/C=C2/SCCN2C)SC1=S	SENP7 block 76.5, SENP8 block-1 46.8, SENP6 inh 80.0 | SENP8 confirm inactive | SENP6 conf inactive | SENP7 confirm inactive | Casp3 SENP sel inactive | SENP luc ctr inactive
O=[N+]([O-])c1ccc(-c2nc(=S)c3c(o2)CCCC3)cc1	none
CSc1ccccc1C(=O)C1CCCN(C(=O)c2cccc(Cn3cccn3)c2)C1 (stereo not drawn)	none (no result: Apaf1 inhib, SENP7 block, UBC13 inh, SENP8 block-2, SENP6 inh)
Oc1c(C=Nc2cccnc2)sc2ccccc12	SENP8 block-2 58, SENP6 inh 78 | SENP8 confirm inactive | SENP6 conf 73 | SENP7 confirm 95 | Casp3 SENP sel 81 | SENP luc ctr 75
COc1cc(/C=C/c2ccc3cccc(O)c3n2)cc(Br)c1OC	none
CCOc1ccc2nc(NC(=O)c3cccnc3)sc2c1	SENP7 block 86, SENP8 block-2 71, SENP6 inh 84 | SENP8 confirm inactive | SENP6 conf inactive | SENP7 confirm inactive | Casp3 SENP sel inactive | SENP luc ctr inactive
CCOC(=O)C1CCN(C(=O)c2cc3c(ccc4ccccc43)o2)CC1	SENP7 block 55.7, SENP8 block-2 56.2, SENP6 inh 72.9 | SENP8 confirm 69.2 | SENP6 conf 66.9 | SENP7 confirm 80.9 | Casp3 SENP sel 53.1 | SENP luc ctr 54.6
Cc1ccc(NC(=O)c2ccccc2F)nc1	SENP7 block 51, SENP6 inh 74 | SENP8 confirm inactive | SENP6 conf 58 | SENP7 confirm 85 | Casp3 SENP sel 86 | SENP luc ctr inactive
CO[C@H]1CN(C)C(=O)c2ccc(NS(=O)(=O)c3ccccc3F)cc2OC[C@H](C)NC[C@@H]1C	none (no result: Apaf1 inhib, SENP7 block, UBC13 inh, SENP8 block-2, SENP6 inh)
CSc1cccc(NC(=O)Nc2ccccc2C(N)=O)c1	SENP7 block 77.9, SENP8 block-2 63.6, SENP6 inh 76.6 | SENP8 confirm inactive | SENP6 conf 63.9 | SENP7 confirm 87.0 | Casp3 SENP sel 62.7 | SENP luc ctr inactive
Cc1ccc(NC(=O)COc2ccc3c(c2)OCO3)c(Cl)c1	SENP7 block 62 | SENP8 confirm inactive | SENP6 conf inactive | SENP7 confirm inactive | Casp3 SENP sel inactive | SENP luc ctr inactive
Cn1cc(Cl)c(C(=O)OCC(=O)Nc2cccc(Cl)c2)n1	SENP6 inh 51 | SENP8 confirm inactive | SENP6 conf inactive | SENP7 confirm inactive | Casp3 SENP sel inactive | SENP luc ctr inactive
Cc1ccc(C(=O)Nc2ccc([N+](=O)[O-])cn2)o1	SENP6 inh 52.8 | SENP8 confirm inactive | SENP6 conf inactive | SENP7 confirm 71.5 | Casp3 SENP sel 77.0 | SENP luc ctr inactive
O=c1c2ccccc2cnn1-c1ccc2ccccc2c1	SENP7 block 82.2, SENP8 block-2 67.3, SENP6 inh 87.5 | SENP8 confirm 53.0 | SENP6 conf 76.9 | SENP7 confirm 94.5 | Casp3 SENP sel 80.5 | SENP luc ctr inactive
CCC(=O)Nc1ccc2oc(-c3cccc(C)c3)nc2c1	SENP7 block 98, SENP8 block-2 94, SENP6 inh 99 | SENP8 confirm inactive | SENP6 conf 98 | SENP7 confirm 103 | Casp3 SENP sel 96 | SENP luc ctr 75
CCCc1nc2ccc(C)cn2c1Cc1ccsc1	none (no result: Apaf1 inhib, SENP7 block, UBC13 inh, SENP8 block-2, SENP6 inh)

Compound activity: PubChem BioAssay, Sanford-Burnham Center for Chemical Genomics
